In ChEMBL document CHEMBL4406881, “Design, synthesis and biological evaluation of benzoylacrylic acid shikonin ester derivatives as irreversible dual inhibitors of tubulin and EGFR” (Bioorg Med Chem, 2019):
pIC50: −log10 of the molar value. Activity calls are given as the source filed them. The rule behind the calls is not given here.

Tests used:
A549 [1] = assay: Cell cycle arrest in human A549 cells assessed as accumulation at G2/M phase at 8 uM after 24 hrs by RNAse A/ PI staining based flow cytometric analysis (reference value: 12.65%); type: functional
Procedure, shortened: (§1)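 A549 cells at 5.0×10^4 per well were grown 12 h at 37 °C. Treatment was 0, 2, 4 or 8 µM for 24 h, or 8 µM for 0, 12, 24 or 36 h. Cells were fixed in 70% ethanol at −20 °C for at least 12 h, then stained in PBS with 0.1 mg/mL RNase A and 5 µg/mL PI. At least 10,000 events per sample were collected by flow cytometry to give G0/G1, S and G2/M percentages.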

A549 [2] = assay: Antimigratory activity against human A549 cells measured up to 48 hrs by phase contrast microscopic based wound healing assay; type: functional, cell-based
Procedure, shortened: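 A549 monolayer seeded at 2×10^5 cells per cm² overnight, incubated 24 h, then scratched with a micropipette tip. The same cell-free area was imaged by phase-contrast microscopy at 0, 24 and 48 h. Wound area was outlined by image analysis to quantify the reduction in cell-free space; n = 3.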

[3] = target: T1, Epidermal growth factor receptor (Homo sapiens, UniProt P00533); assay: Inhibition of C-terminal His-tagged N-terminal GST-tagged human EGFR (668 to 1210 residues) expressed in baculovirus infected Sf9 cells after 30 mins in presence of gamma-[32p-ATP] binding assay
A549 [4] = assay: Antitumor activity against ip dosed human A549 cells xenografted in Balb/c mouse assessed as inhibition of tumor volume by measuring fold reduction at 4 mg/kg, ip administered once every two days for 32 days relative to untreated control; type: functional
Procedure, shortened: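 Female BALB/c nude mice, 5-6 weeks old, injected in the flank with 6×10^6 A549 cells in 0.1 mL ice-cold PBS. After two weeks, tumours averaging 90 mm³ were allocated by volume to 5 groups of n = 8. Drugs in DMSO were given ip once every two days, 16 doses in total; a DMSO vehicle group served as control. Tumour volume (L×S²/2) and body weight were recorded every two days; mice were killed on day 32.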

A549 [5] = assay: Induction of apoptosis in human A549 cells assessed as increase in Bax expression at 2 to 8 uM after 24 hrs by Western blot analysis; type: functional, cell-based
Procedure, shortened: (§2)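 Western blot of A549 cells treated for 24 h. Lysates in RIPA buffer were run on SDS-PAGE and transferred to PVDF. Primary antibody at 1:1000 overnight at 4 °C, secondary antibody at 1:3000-1:5000 for 1 h, ECL detection. Densitometry was normalised to GAPDH; mean ± S.E.M. from three independent experiments.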

A549 [6] = assay: Induction of apoptosis in human A549 cells assessed as high mitochondrial membrane potential at 4 uM after 12 hrs by JC-1 staining-based flow cytometric analysis (reference value: 90.6%); type: functional
Procedure, shortened: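 JC-1 staining of A549 cells treated for 12 h. CCCP-treated wells, 20 min at 37 °C, served as positive control. Collected cells were incubated with JC-1 solution at 37 °C for 30 min, washed, and analysed by flow cytometry for the fraction with high ΔΨm and for PI-positive cells. Results are mean ± S.E.M. of three replicates.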

A549 [7] = assay: Induction early apoptosis in human A549 cells assessed as increase in ROS generation after by flow cytometric analysis; type: functional, cell-based
Procedure, shortened: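 Intracellular ROS measured in A549 cells seeded to about 75% confluence. After treatment, cells were stained with ROS detection solution at 37 °C for 20 min, washed three times in serum-free medium, and analysed by flow cytometry.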

A549 [8] = assay: Cell cycle arrest in human A549 cells assessed as accumulation at S phase at 8 uM after 24 hrs by RNAse A/ PI staining based flow cytometric analysis (reference value: 19.66%); type: functional; procedure, shortened: as §1
A549 [9] = assay: Induction of apoptosis in human A549 cells assessed as viable cells at 8 uM after 12 hrs by Annexin-V/PI staining based flow cytometry analysis (reference value: 88.4%); type: functional; conditions: A549, 12 h, read-out: Activity
Procedure, shortened: (§3)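 A549 cells seeded overnight at 37 °C, 5% CO2, then exposed to 0, 2, 4, 8 or 12 µM for 24 h (dose series) or 8 µM for 0, 12, 24, 36 h (time series). Harvested, PBS-washed, stained with Annexin V-FITC and PI in binding buffer 15 min at room temperature in the dark, analysed by flow cytometry; three independent experiments.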

[10] = target: T1, Epidermal growth factor receptor; assay: Inhibition of EGFR signalling in human A549 cells assessed as reduction in ERK phosphorylation after 24 hrs by Western blot analysis; type: cell-based
Procedure, shortened: (§4)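 A549 cells in 6-well plates were lysed in RIPA buffer with protease inhibitors on ice for 30 min and cleared at 4 °C. Protein was quantified by BCA, run on SDS-PAGE and transferred to PVDF. Membranes were blocked with milk, probed with primary antibody (1:1000) overnight at 4 °C, then secondary antibody (1:3000-1:5000) 1 h at RT. Detection by ECL; band densitometry normalised to GAPDH (β-actin also used). Three independent experiments.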

A549 [11] = assay: Induction of apoptosis in human A549 cells assessed as late apoptotic cells at 8 uM after 36 hrs by Annexin-V/PI staining based flow cytometry analysis (reference value: 6.55%); type: functional; procedure, shortened: as §3
A549 [12] = assay: Induction of apoptosis in human A549 cells assessed as late apoptotic cells at 4 uM after 24 hrs by Annexin-V/PI staining based flow cytometry analysis (reference value: 5.69%); type: functional
NCI-H1975 = assay: Antiproliferative activity against human NCI-H1975 cells assessed as reduction in cell viability after 24 hrs by MTT assay; type: functional, cell-based; conditions: NCI-H1975, 24 h
Procedure, shortened: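 MTT colorimetric assay. Cells in log phase in medium with 10% FBS were seeded at 10⁴ cells/well and left overnight at 37 °C, 5% CO₂ to reattach. Compounds were added at 0.1, 1, 10 and 100 μM in 10% FBS for 24 h. IC50 reported as mean ± SD of three independent experiments.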

A549 [13] = assay: Induction of apoptosis in human A549 cells assessed as reduction in caspase-3 expression at 2 to 8 uM after 24 hrs by Western blot analysis; type: functional, cell-based; procedure, shortened: as §4
A549 [14] = assay: Induction of apoptosis in human A549 cells assessed as caspase-9 cleavage expression at 2 to 8 uM after 24 hrs by Western blot analysis; type: functional, cell-based; procedure, shortened: as §2
[15] = target: T1, Epidermal growth factor receptor; assay: Potency index, ratio of shi-konin IC50 to compound IC50 for inhibition of C-terminal His-tagged N-terminal GST-tagged human EGFR (668 to 1210 residues) expressed in baculovirus infected Sf9 cells after 30 mins in presence of gamma-[32p-ATP] binding assay
A549 [16] = assay: Induction of apoptosis in human A549 cells assessed as necrotic cells after at 8 uM 12 hrs by Annexin-V/PI staining based flow cytometry analysis (reference value: 2.98%); type: functional; procedure, shortened: as §3
A549 [17] = assay: Cell cycle arrest in human A549 cells assessed as accumulation at S phase at 8 uM after 12 hrs by RNAse A/ PI staining based flow cytometric analysis (reference value: 19.66%); type: functional; procedure, shortened: as §1
A549 [18] = assay: Induction of apoptosis in human A549 cells assessed as low mitochondrial membrane potential at 12 uM after 12 hrs by JC-1 staining-based flow cytometric analysis (reference value: 6.3%); type: functional
A549 [19] = assay: Induction of apoptosis in human A549 cells assessed as low mitochondrial membrane potential at 8 uM after 12 hrs by JC-1 staining-based flow cytometric analysis (reference value: 6.3%); type: functional

T1 sequence (P00533 whole entry, the tested form may be a part): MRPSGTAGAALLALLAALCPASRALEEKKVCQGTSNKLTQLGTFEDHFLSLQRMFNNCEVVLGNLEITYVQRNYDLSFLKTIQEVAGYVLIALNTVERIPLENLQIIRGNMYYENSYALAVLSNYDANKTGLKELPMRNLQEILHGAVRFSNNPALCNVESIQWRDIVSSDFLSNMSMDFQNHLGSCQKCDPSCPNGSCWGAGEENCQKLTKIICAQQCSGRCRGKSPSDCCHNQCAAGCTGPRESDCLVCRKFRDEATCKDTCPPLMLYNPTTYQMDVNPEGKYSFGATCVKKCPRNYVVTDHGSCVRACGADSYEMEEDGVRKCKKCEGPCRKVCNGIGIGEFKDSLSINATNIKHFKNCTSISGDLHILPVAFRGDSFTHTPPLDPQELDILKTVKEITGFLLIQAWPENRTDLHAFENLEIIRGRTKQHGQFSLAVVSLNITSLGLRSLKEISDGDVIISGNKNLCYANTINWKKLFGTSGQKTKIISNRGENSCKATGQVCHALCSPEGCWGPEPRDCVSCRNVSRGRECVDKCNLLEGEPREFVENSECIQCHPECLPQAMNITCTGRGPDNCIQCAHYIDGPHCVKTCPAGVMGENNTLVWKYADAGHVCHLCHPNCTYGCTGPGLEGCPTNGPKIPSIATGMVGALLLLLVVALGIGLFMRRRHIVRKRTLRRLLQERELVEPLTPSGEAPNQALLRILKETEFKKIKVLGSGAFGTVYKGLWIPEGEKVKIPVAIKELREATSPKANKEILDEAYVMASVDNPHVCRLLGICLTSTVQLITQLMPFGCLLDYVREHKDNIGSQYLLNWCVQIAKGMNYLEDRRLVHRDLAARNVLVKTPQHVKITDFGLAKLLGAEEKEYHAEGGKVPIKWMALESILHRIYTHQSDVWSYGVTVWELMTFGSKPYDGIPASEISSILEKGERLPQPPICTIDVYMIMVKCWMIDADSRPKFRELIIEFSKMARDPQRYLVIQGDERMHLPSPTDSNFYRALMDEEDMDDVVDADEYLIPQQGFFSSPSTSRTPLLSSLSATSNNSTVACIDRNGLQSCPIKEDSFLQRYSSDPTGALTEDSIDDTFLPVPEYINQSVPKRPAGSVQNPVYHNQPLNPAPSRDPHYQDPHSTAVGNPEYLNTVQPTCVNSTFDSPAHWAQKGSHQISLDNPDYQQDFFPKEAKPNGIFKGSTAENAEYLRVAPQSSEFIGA

pIC50 [3]: 7.64
inhibition [10]: Dose-dependent effect
pIC50 (NCI-H1975): 5.03
Ratio IC50 [15]: 6
Compound: CC(C)=CC[C@@H](OC(=O)/C=C\C(=O)c1ccc(F)cc1)C1=CC(=O)c2c(O)ccc(O)c2C1=O
Activity (A549 [1]): 33.75%
inhibition (A549 [2]): Dose-dependent effect
fold change (FC) (A549 [4]): 6
Activity (A549 [5]): Active
Activity (A549 [6]): 67.8%
Activity (A549 [7]): Dose-dependent effect
Activity (A549 [8]): 23.66%
viability at 8 µM (A549 [9]): 79%
Activity (A549 [11]): 41%
Activity (A549 [12]): 10.6%
Activity (A549 [13]): Active
Activity (A549 [14]): Active
Activity (A549 [16]): 2.04%
Activity (A549 [17]): 24.72%
Activity (A549 [18]): 58.7%
Activity (A549 [19]): 39.3%
